ChEMBL document CHEMBL1127574, “Design and synthesis of ellipticinium salts and 1,2-dihydroellipticines with high selectivities against human CNS cancers in vitro” (1994)

Key:
Type in all cases: functional
Details in all cases: Homo sapiens
[1] = test system: IGROV-1; test: Tested in vitro for cytotoxicity in IGROV1 cell lines
Procedure, shortened: (§1)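 Compounds dissolved in DMSO, then diluted 500-fold into aqueous medium. The resulting aqueous solutions or suspensions were added to the cultured human tumour cell lines, and the cells were exposed for 48 h. Growth was read colorimetrically in one of two ways: a metabolic assay in which viable cells reduce a tetrazolium salt to a formazan dye, or a protein stain for total cellular protein.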

[2] = test system: CAKI-1; test: Tested in vitro for cytotoxicity in CAKI-1 cell lines; procedure, shortened: as §1
[3] = test system: Malme-3M; test: Tested in vitro for cytotoxicity in MALME-3M; procedure, shortened: as §1
[4] = test system: DMS-114; test: Tested in vitro for cytotoxicity in DMS114 cell lines; procedure, shortened: as §1
[5] = test system: A549; test: Tested in vitro for cytotoxicity in A549/ATCC cell lines; procedure, shortened: as §1
[6] = test system: SF-268; test: Tested in vitro for cytotoxicity in SF-268 cell lines; procedure, shortened: as §1
[7] = test system: CCRF-CEM; test: Tested in vitro for cytotoxicity in CCRF-CEM cell lines; procedure, shortened: as §1
[8] = test system: COLO 205; test: Tested in vitro for cytotoxicity in COLO 205 cell lines; procedure, shortened: as §1

For `COC[n+]1ccc2c(C)c3[nH]c4ccc(OC)cc4c3c(C)c2c1`, the GI50 [1] was 27.8 µM, the GI50 [2] was 20.2 µM and the GI50 [3] was 1.92 µM. For the same compound, the GI50 [4] was 1.32 µM, the GI50 [5] was 13.7 µM and the GI50 [6] was 0.818 µM. It also gave a GI50 [7] of 6.86 µM and a GI50 [8] of 2.68 µM.

Compound `Cc1ccc2[nH]c3c(C)c4c(c(C)c3c2c1)CN(C)C=C4` has a GI50 [1] of 0.774 µM, a GI50 [2] of 1.21 µM and a GI50 [3] of 1.72 µM. For the same compound, the GI50 [4] was 0.438 µM, the GI50 [5] was 0.38 µM and the GI50 [6] was 0.395 µM. For the same compound, the GI50 [7] was 2.34 µM and the GI50 [8] was 0.306 µM.

`COc1ccc2[nH]c3c(C)c4c(c(C)c3c2c1)CN(C)C=C4C=O` was tested, and the GI50 [1] was 31.2 µM, the GI50 [2] was 73.2 µM and the GI50 [3] was 40 µM. For the same compound, the GI50 [4] was 2.5 µM, the GI50 [5] was 75.7 µM and the GI50 [6] was 1.12 µM. For the same compound, the GI50 [7] was 60.4 µM and the GI50 [8] was 16.2 µM.

Work on `CC(=O)O[C@@H]1[C@@H](OC(C)=O)[C@@H](N2C=Cc3c(c(C)c4c([nH]c5ccccc54)c3C)C2)OC[C@@H]1OC(C)=O` yielded a GI50 [1] of 24.1 µM, a GI50 [2] of over 100 µM and a GI50 [3] of 30.2 µM. The GI50 [4] was 15.6 µM, the GI50 [5] was 64 µM and the GI50 [6] was 31 µM. For the same compound, the GI50 [7] was 29 µM and the GI50 [8] was 36.7 µM.

`CSC[n+]1ccc2c(C)c3[nH]c4ccccc4c3c(C)c2c1` gave a GI50 [1] of 18.2 µM, a GI50 [2] of 19.6 µM and a GI50 [3] of 1.99 µM. For the same compound, the GI50 [4] was 2.67 µM, the GI50 [5] was 5.23 µM and the GI50 [6] was 0.726 µM. For the same compound, the GI50 [7] was 5.02 µM and the GI50 [8] was 2.48 µM.

Compound `Cc1c2cc[n+](CC#N)cc2c(C)c2c1[nH]c1ccccc12` has a GI50 [1] of 35.6 µM, a GI50 [2] of over 100 µM and a GI50 [3] of 27.2 µM. It also gave a GI50 [4] of 44.7 µM, a GI50 [5] of 97.5 µM and a GI50 [6] of 13 µM. For the same compound, the GI50 [7] was 100 µM and the GI50 [8] was 34.6 µM.

Work on `Cc1c2ccncc2c(C)c2c1[nH]c1ccccc12` [ELLIPTECINE] yielded a GI50 [1] of 0.862 µM, a GI50 [2] of 1.01 µM and a GI50 [3] of 2.52 µM. The GI50 [4] was 0.552 µM, the GI50 [5] was 0.41 µM and the GI50 [6] was 0.816 µM. For the same compound, the GI50 [7] was 0.415 µM and the GI50 [8] was 0.588 µM.
